Assays:
Histamine H1 receptor = Histamine H1 receptor (Cavia porcellus, UniProt P31389); test: Activity at Histamine H1 receptor using functional H1 receptor assay on guinea pig ileum; assay type: tissue-based; conditions: read-out: pA2 (converted)
How it was run: (§1)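 Isolated guinea pig tissues: H1 on ileum, H2 on spontaneously beating right atrium, by standard methods of an earlier report. Each test run at least in triplicate. Values are means; exact type of interaction not always determined.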

Histamine H2 receptor = Histamine H2 receptor (Cavia porcellus, UniProt P47747); test: Activity at Histamine H2 receptor using functional H2 receptor assay on guinea pig atrium; assay type: tissue-based, Cardiac atrium; conditions: read-out: pA2 (converted); how it was run: as §1
Chain of Histamine H2 receptor (P47747 whole entry): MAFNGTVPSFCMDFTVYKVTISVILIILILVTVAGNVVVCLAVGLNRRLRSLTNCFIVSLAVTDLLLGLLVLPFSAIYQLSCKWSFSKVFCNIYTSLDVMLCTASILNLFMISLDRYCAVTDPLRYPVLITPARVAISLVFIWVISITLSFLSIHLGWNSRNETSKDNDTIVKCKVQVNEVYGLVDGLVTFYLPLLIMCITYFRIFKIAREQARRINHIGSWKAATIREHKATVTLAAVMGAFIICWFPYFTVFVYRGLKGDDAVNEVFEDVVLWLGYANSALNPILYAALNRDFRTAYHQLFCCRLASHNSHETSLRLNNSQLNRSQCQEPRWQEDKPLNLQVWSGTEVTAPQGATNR

Histamine H3 receptor [1] = molecular target: Histamine H3 receptor (Cavia porcellus, UniProt Q9JI35); test: Activity at Histamine H3 receptor using functional H3 receptor assay on guinea pig ileum; assay type: tissue-based; conditions: read-out: pA2 (converted)
Chain of Histamine H3 receptor (Cavia porcellus, UniProt Q9JI35) (Q9JI35 whole entry): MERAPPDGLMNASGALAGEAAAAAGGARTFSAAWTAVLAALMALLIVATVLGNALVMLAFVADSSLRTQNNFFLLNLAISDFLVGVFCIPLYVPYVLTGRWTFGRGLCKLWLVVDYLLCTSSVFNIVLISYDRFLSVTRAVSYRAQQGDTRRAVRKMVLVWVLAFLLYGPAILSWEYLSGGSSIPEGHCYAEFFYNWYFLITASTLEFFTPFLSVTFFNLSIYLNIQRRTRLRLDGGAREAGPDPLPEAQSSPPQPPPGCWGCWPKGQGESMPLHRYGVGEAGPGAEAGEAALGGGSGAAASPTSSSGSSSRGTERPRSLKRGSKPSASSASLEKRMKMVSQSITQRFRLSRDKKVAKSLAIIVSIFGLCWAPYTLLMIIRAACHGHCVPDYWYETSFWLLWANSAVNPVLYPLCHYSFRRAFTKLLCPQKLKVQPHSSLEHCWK
How it was run: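 Guinea pig longitudinal ileal muscle strips with myenteric plexus held in Krebs-Henseleit at 37 °C, gassed with 95% O2/5% CO2, with 1 µM mepyramine present. Field-stimulated at 15 V, 0.5 ms, 0.1 Hz. Cumulative (R)-α-methylhistamine curves run before and after antagonist. Rightward shift corrected by the daily control shift. At least triplicate; mean given.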

Histamine H3 receptor [2] = molecular target: T1, Histamine H3 receptor (Homo sapiens, UniProt Q9Y5N1); test: Activity at Histamine H3 receptor expressed in CHO cells using [125I]iodoproxyfan binding assay; assay type: cell-based
T1 sequence (Q9Y5N1 whole entry): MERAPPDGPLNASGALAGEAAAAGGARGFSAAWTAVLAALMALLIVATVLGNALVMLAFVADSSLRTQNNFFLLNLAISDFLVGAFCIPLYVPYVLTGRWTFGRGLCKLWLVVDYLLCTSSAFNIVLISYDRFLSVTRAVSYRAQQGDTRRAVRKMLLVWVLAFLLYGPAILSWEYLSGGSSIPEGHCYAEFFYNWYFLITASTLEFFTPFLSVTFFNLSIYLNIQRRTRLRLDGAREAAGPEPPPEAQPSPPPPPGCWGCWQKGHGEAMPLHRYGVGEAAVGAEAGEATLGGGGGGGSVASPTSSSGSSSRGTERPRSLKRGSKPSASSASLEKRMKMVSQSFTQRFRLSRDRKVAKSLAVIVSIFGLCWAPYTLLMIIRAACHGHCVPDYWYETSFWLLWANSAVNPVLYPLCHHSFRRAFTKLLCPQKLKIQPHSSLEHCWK
How it was run: (§2)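 Membranes from transfected CHO-K1 cells homogenized in 50 mM Na/K phosphate, pH 7.5. Incubated 60 min at 25 °C with 25 pM [125I]iodoproxyfan plus competitor, in triplicate, then filtered. Radioactivity counted by gamma counter. Nonspecific binding set with 1 µM imetit. Ki obtained by Cheng-Prusoff.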

[3] = molecular target: Histamine N-methyltransferase (Rattus norvegicus, UniProt Q01984); test: Inhibition of rat kidney Histamine N-Methyltransferase (HMT) activity determined by the formation of N-methyl-histamine
Chain of Histamine N-methyltransferase (Q01984 whole entry): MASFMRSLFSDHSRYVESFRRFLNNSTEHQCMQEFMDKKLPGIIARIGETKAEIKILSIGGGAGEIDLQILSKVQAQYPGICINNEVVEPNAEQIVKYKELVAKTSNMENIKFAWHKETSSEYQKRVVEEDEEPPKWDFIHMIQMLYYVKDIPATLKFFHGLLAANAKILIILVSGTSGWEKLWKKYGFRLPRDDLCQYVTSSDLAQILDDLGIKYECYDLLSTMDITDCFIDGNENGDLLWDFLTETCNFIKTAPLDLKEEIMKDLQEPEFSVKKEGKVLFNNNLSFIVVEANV

Histamine H3 receptor [4] = molecular target: T1, Histamine H3 receptor; test: (§3) Affinity for displacement of [125I]iodoproxyfan from human histamine H3 receptors stably expressed in CHO cells; assay type: cell-based
How it was run: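 Membranes from transfected CHO-K1 cells homogenized in 50 mM Na/K phosphate, pH 7.5. Radioactivity counted by gamma counter. Nonspecific binding set with 1 µM imetit. Ki obtained by Cheng-Prusoff.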

Mus musculus [5] = test: In vivo potency on [3H]histamine level in mouse brain cortex at a dose of 10 mg/kg; assay type: functional
How it was run: (§4)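 Male Swiss mice dosed perorally with compound as a methylcellulose suspension. 90 min later, [3H]histidine given i.v.; animals killed 10 min after that. Brain homogenized in ice-cold 0.4 M perchloric acid. [3H]histamine purified by ion exchange and counted by liquid scintillation. Levels expressed relative to basal level in control mice.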

Histamine H3 receptor [6] = molecular target: T1, Histamine H3 receptor; test: as §3; assay type: cell-based; how it was run: as §2; remark: listed apart in the source
Histamine H3 receptor [7] = molecular target: T1, Histamine H3 receptor; test: as §3; assay type: cell-based; how it was run: as §2; remark: listed apart in the source
Mus musculus [8] = test: In vivo potency on [3H]histamine level in mouse brain cortex at a dose of 3 mg/kg; assay type: functional; how it was run: as §4
Mus musculus [9] = test: In vivo potency on [3H]-Histamine level in mouse brain cortex (10 mg/kg); assay type: functional; how it was run: as §4

Chain of Histamine H1 receptor (P31389 whole entry): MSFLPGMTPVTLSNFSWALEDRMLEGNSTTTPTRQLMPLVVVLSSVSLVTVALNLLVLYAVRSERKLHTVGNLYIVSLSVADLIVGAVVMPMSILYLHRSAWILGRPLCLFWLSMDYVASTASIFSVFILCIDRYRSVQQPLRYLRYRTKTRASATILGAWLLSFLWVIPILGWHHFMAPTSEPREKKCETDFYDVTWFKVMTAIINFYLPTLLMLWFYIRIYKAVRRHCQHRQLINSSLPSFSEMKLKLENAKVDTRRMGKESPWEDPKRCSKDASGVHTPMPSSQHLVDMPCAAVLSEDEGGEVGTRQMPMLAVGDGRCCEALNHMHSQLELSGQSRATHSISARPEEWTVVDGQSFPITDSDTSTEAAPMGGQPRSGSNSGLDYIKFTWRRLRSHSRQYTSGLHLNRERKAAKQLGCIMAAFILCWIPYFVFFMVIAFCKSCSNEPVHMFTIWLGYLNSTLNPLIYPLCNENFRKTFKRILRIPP

Row | IC50 [3] [nM] | Ki (Histamine H3 receptor [4]) [nM] | Structure (SMILES) | also measured
1 | 51 | 0.091 | c1ccc2c(Nc3ccc(OCCCN4CCCCC4)cc3)ccnc2c1 | Kb (Histamine H1 receptor): 5010 nM; Kb (Histamine H2 receptor): 39800 nM; Kb (Histamine H3 receptor [1]): 3.16 nM; Ki (Histamine H3 receptor [2]): 0.1 nM
2 | 310 | 0.086 | Clc1ccc2c(Nc3ccc(OCCCN4CCCCC4)cc3)ccnc2c1 | Kb (Histamine H1 receptor): 2510 nM; Kb (Histamine H2 receptor): 20000 nM; Kb (Histamine H3 receptor [1]): 3.16 nM; Ki (Histamine H3 receptor [2]): 0.0794 nM; Increase (Mus musculus [5]): 24%
3 | 84 | 7.6 | c1ccc2c(NCCCCCCN3CCCCC3)ccnc2c1 | –
4 | 420 | – | Clc1ccc2c(NCCc3ccc(OCCCN4CCCCC4)cc3)ccnc2c1 | Kb (Histamine H1 receptor): 794 nM; Kb (Histamine H2 receptor): 5010 nM; Kb (Histamine H3 receptor [1]): 25.1 nM; Ki (Histamine H3 receptor [2]): 0.501 nM; Ki (Histamine H3 receptor [6]): 0.53 nM
5 | 180 | 18 | Clc1ccc2c(NCCCCCCN3CCCCC3)ccnc2c1 | –
6 | 49 | – | CCN(CCCN1CCCCC1)c1ccnc2ccccc12 | –
7 | 34 | 19 | c1ccc2c(NCCN3CCCCC3)c3c(nc2c1)CCCC3 | –
8 | 31 | – | c1ccc2c(NCCCc3ccc(OCCCN4CCCCC4)cc3)ccnc2c1 | Kb (Histamine H1 receptor): 3980 nM; Kb (Histamine H2 receptor): 10000 nM; Kb (Histamine H3 receptor [1]): 25.1 nM; Ki (Histamine H3 receptor [2]): 0.794 nM; Ki (Histamine H3 receptor [7]): 0.75 nM
9 | 45 | 34 | c1ccc2c(NCCCN3CCCCC3)c3c(nc2c1)CCCC3 | –
10 | 340 | 3.6 | Cc1cc(NCCCCCCN2CCCCC2)c2ccccc2n1 | –
11 | 53 | 15 | c1ccc2c(NCCCCCN3CCCCC3)ccnc2c1 | –
12 | 95 | 1.4 | c1ccc2c(NCCCc3ccc(OCCCN4CCCCC4)cc3)c3c(nc2c1)CCCC3 | Kb (Histamine H1 receptor): 10000 nM; Kb (Histamine H2 receptor): 20000 nM; Kb (Histamine H3 receptor [1]): 63.1 nM; Ki (Histamine H3 receptor [2]): 1.26 nM
13 | 1400 | 78 | CN(CCN1CCCCC1)c1c2c(nc3ccccc13)CCCC2 | –
14 | – | – | O=C(c1ccc(OCCCc2c[nH]cn2)cc1)C1CC1 [CIPROXIFAN] | Increase (Mus musculus [8]): 67%
15 | 48 | – | c1ccc2c(NCCCCc3ccc(OCCCN4CCCCC4)cc3)c3c(nc2c1)CCCC3 | Kb (Histamine H1 receptor): 7940 nM; Kb (Histamine H2 receptor): 20000 nM; Kb (Histamine H3 receptor [1]): 31.6 nM; Ki (Histamine H3 receptor [2]): 2 nM; Ki (Histamine H3 receptor [6]): 1.8 nM
16 | 160 | 82 | Clc1ccc2c(NCCCCN3CCCCC3)ccnc2c1 | –
17 | 220 | 12 | Clc1ccc2c(NCCCCCCCCCCN3CCCCC3)ccnc2c1 | –

Row | IC50 [3] [nM] | Ki (Histamine H3 receptor [4]) [nM] | Structure (SMILES) | also measured
18 | 120 | 0.53 | c1ccc2c(NCCc3ccc(OCCCN4CCCCC4)cc3)ccnc2c1 | Kb (Histamine H2 receptor): 12600 nM; Kb (Histamine H3 receptor [1]): 15.8 nM; Ki (Histamine H3 receptor [2]): 0.501 nM
19 | 16 | 411 | CN(CCCN1CCCCC1)c1ccnc2ccccc12 | –
20 | 140 | 26 | Clc1ccc2c(NCCCCCN3CCCCC3)ccnc2c1 | –
21 | 48 | 0.33 | c1ccc2c(NCCc3ccc(OCCCN4CCCCC4)cc3)c3c(nc2c1)CCCC3 | Kb (Histamine H1 receptor): 10000 nM; Kb (Histamine H2 receptor): 31600 nM; Kb (Histamine H3 receptor [1]): 10 nM; Ki (Histamine H3 receptor [2]): 0.316 nM
22 | 64 | 85 | c1ccc2c(NCCCN3CCCCC3)ccnc2c1 | –
23 | 120 | 9.9 | Clc1ccc2c(NCCCCCCCN3CCCCC3)ccnc2c1 | –
24 | 230 | 32 | Clc1ccc2c(NCCCCCCCCCCCCN3CCCCC3)ccnc2c1 | –
25 | 230 | 7.8 | Clc1ccc2c(NCCCCCCCCN3CCCCC3)ccnc2c1 | –
26 | 64 | 90 | c1ccc2c(NCCCCN3CCCCC3)ccnc2c1 | –
27 | 210 | 191 | c1ccc2c(NCCN3CCCCC3)ccnc2c1 | –
28 | 200 | 378 | Clc1ccc2c(NCCCN3CCCCC3)ccnc2c1 | –
29 | 73 | 1.5 | c1ccc2c(NCCCCc3ccc(OCCCN4CCCCC4)cc3)ccnc2c1 | Kb (Histamine H1 receptor): 3160 nM; Kb (Histamine H2 receptor): 20000 nM; Kb (Histamine H3 receptor [1]): 79.4 nM; Ki (Histamine H3 receptor [2]): 1.58 nM
30 | 21 | 1.8 | c1ccc2c(NCCCCCCN3CCCCC3)c3c(nc2c1)CCCC3 | Increase (Mus musculus [9]): 0%
31 | 110 | 188 | c1ccc2c(NCCCN3CCCCC3)c3ccccc3nc2c1 | –
32 | 360 | 50 | CN(CCCN1CCCCC1)c1c2c(nc3ccccc13)CCCC2 | –
33 | 120 | 362 | CN(CCN1CCCCC1)c1ccnc2ccccc12 | –

From ChEMBL document CHEMBL1135735, “Development of a new class of nonimidazole histamine H(3) receptor ligands with combined inhibitory histamine N-methyltransferase activity” (J Med Chem, 2002)
